Reference: ChEMBL document CHEMBL1240350, “In vitro activity of CEM-101 against Streptococcus pneumoniae and Streptococcus pyogenes with defined macrolide resistance mechanisms” (Antimicrob Agents Chemother, 2010)
Converted amounts (≈) assume the structure as drawn.

Columns and labels:
Assay type in all cases: functional
[1] = system: Streptococcus pneumoniae; assay: Antibacterial activity against Streptococcus pneumoniae harboring erm(A) gene after overnight incubation by agar dilution method
Outline: (§1)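 Clinical isolates collected 1998–2008, with macrolide-resistance genes confirmed by PCR. MICs by agar dilution on Mueller-Hinton agar with 5% sheep blood. Inoculum 10^4 CFU/spot, incubated overnight at 35°C in ambient air. S. pneumoniae ATCC 49619 was the quality-control strain in every run.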

[2] = system: Streptococcus pneumoniae; assay: Antibacterial activity against quinolone-resistant Streptococcus pneumoniae after overnight incubation by agar dilution method
Outline: (§2)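 Agar dilution on Mueller-Hinton agar supplemented with 5% sheep blood. Inoculum 10^4 CFU/spot, incubated overnight at 35°C in ambient air. Test strains were clinical pneumococcal isolates. S. pneumoniae ATCC 49619 was included as the quality control strain in each run. MIC range, MIC50 and MIC90 were reported for each susceptibility category.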

[3] = system: Streptococcus pyogenes; assay: Antibacterial activity against Streptococcus pyogenes harboring mutation in L4 ribosomal protein after overnight incubation by agar dilution method; outline: as §1
[4] = system: Streptococcus pneumoniae; assay: Antibacterial activity against Streptococcus pneumoniae harboring mutation in 23S rRNA after overnight incubation by agar dilution method; outline: as §1
[5] = system: Streptococcus pyogenes; assay: Antibacterial activity against macrolide-susceptible Streptococcus pyogenes after overnight incubation by agar dilution method
Outline: (§3)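 Agar dilution on Mueller-Hinton agar supplemented with 5% sheep blood, inoculum 10^4 CFU/spot, read after overnight incubation at 35°C in ambient air. Clinical isolates with defined genotypes; S. pneumoniae ATCC 49619 quality control strain included in each run. MIC50/MIC90 are MICs inhibiting 50% and 90% of isolates.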

[6] = system: Streptococcus pneumoniae; assay: Antibacterial activity against macrolide-resistant Streptococcus pneumoniae harboring mef(A) gene after overnight incubation by agar dilution method
Outline: (§4)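 Agar dilution MICs on Mueller-Hinton agar with 5% sheep blood. Inoculum 10^4 CFU/spot, incubated overnight at 35°C in ambient air. Clinical S. pneumoniae or group A streptococcal isolates; resistance genotypes (erm(B), erm(A), mef(A)/mef(E)) were assigned by PCR. S. pneumoniae ATCC 49619 served as QC strain in each run. Range, MIC50 and MIC90 reported per phenotype group.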

[7] = system: Streptococcus pneumoniae; assay: Antibacterial activity against Streptococcus pneumoniae harboring erm(B) gene after overnight incubation by agar dilution method; outline: as §1
[8] = system: Streptococcus pneumoniae; assay: Antibacterial activity against penicillin-susceptible Streptococcus pneumoniae after overnight incubation by agar dilution method; outline: as §2
[9] = system: Streptococcus pyogenes; assay: Antibacterial activity against macrolide-resistant Streptococcus pyogenes harboring erm(A) gene after overnight incubation by agar dilution method; outline: as §4
[10] = system: Streptococcus pyogenes; assay: Antibacterial activity against Streptococcus pyogenes harboring erm(A) gene after overnight incubation by agar dilution method; outline: as §1
[11] = system: Streptococcus pyogenes; assay: Antibacterial activity against Streptococcus pyogenes harboring erm(B) gene after overnight incubation by agar dilution method; outline: as §1
[12] = system: Streptococcus pyogenes; assay: Antibacterial activity against macrolide-resistant Streptococcus pyogenes harboring erm(B) gene after overnight incubation by agar dilution method; outline: as §4
[13] = system: Streptococcus pneumoniae; assay: Antibacterial activity against macrolide-resistant Streptococcus pneumoniae harboring erm(B) gene after overnight incubation by agar dilution method; outline: as §4
[14] = system: Streptococcus pneumoniae; assay: Antibacterial activity against Streptococcus pneumoniae harboring mutation in L4 ribosomal protein after overnight incubation by agar dilution method; outline: as §1
[15] = system: Streptococcus pneumoniae; assay: Antibacterial activity against macrolide-resistant Streptococcus pneumoniae harboring mutation in L4 ribosomal protein after overnight incubation by agar dilution method; outline: as §4
[16] = system: Streptococcus pneumoniae; assay: Antibacterial activity against macrolide-susceptible Streptococcus pneumoniae after overnight incubation by agar dilution method; outline: as §4
[17] = system: Streptococcus pneumoniae; assay: Antibacterial activity against Streptococcus pneumoniae harboring mef(A) gene after overnight incubation by agar dilution method; outline: as §1
[18] = system: Streptococcus pyogenes; assay: Antibacterial activity against Streptococcus pyogenes harboring mef(A) gene after overnight incubation by agar dilution method; outline: as §1
[19] = system: Streptococcus pyogenes; assay: Antibacterial activity against macrolide-resistant Streptococcus pyogenes harboring mef(A) gene after overnight incubation by agar dilution method; outline: as §4
[20] = system: Streptococcus pneumoniae; assay: Antibacterial activity against quinolone-susceptible Streptococcus pneumoniae after overnight incubation by agar dilution method; outline: as §2
[21] = system: Streptococcus pneumoniae; assay: Antibacterial activity against Streptococcus pneumoniae harboring erm(B) and mef(A) gene after overnight incubation by agar dilution method; outline: as §1
[22] = system: Streptococcus pneumoniae; assay: Antibacterial activity against penicillin-resistant Streptococcus pneumoniae after overnight incubation by agar dilution method; outline: as §2
[23] = system: Streptococcus pneumoniae; assay: Antibacterial activity against macrolide-resistant Streptococcus pneumoniae harboring erm(B) and mef(A) gene after overnight incubation by agar dilution method; outline: as §4
[24] = system: Streptococcus pneumoniae; assay: Antibacterial activity against penicillin-intermediate Streptococcus pneumoniae after overnight incubation by agar dilution method; outline: as §3

## COc1c(N2C[C@@H]3CCCN[C@@H]3C2)c(F)cc2c(=O)c(C(=O)O)cn(C3CC3)c12 [MOXIFLOXACIN]
[1]
  MIC: 0.25 µg/mL (≈ 0.623 µM)
[2]
  MIC50: 4 µg/mL (≈ 9.96 µM)
  MIC90: 4 µg/mL (≈ 9.96 µM)
[3]
  MIC: 0.25 µg/mL (≈ 0.623 µM)
[4]
  MIC: 0.25 µg/mL (≈ 0.623 µM)
[5]
  MIC50: 0.25 µg/mL (≈ 0.623 µM)
  MIC90: 0.25 µg/mL (≈ 0.623 µM)
[6]
  MIC50: 0.25 µg/mL (≈ 0.623 µM)
  MIC90: 0.5 µg/mL (≈ 1.25 µM)
[7]
  MIC50: 0.25 µg/mL (≈ 0.623 µM)
  MIC90: 0.5 µg/mL (≈ 1.25 µM)
[8]
  MIC50: 0.5 µg/mL (≈ 1.25 µM)
  MIC90: 4 µg/mL (≈ 9.96 µM)
[9]
  MIC50: 0.25 µg/mL (≈ 0.623 µM)
  MIC90: 0.25 µg/mL (≈ 0.623 µM)
[10]
  MIC50: 0.25 µg/mL (≈ 0.623 µM)
  MIC90: 0.25 µg/mL (≈ 0.623 µM)
[11]
  MIC50: 0.25 µg/mL (≈ 0.623 µM)
  MIC90: 0.25 µg/mL (≈ 0.623 µM)
[12]
  MIC50: 0.25 µg/mL (≈ 0.623 µM)
  MIC90: 0.25 µg/mL (≈ 0.623 µM)
[13]
  MIC50: 0.25 µg/mL (≈ 0.623 µM)
  MIC90: 0.5 µg/mL (≈ 1.25 µM)

## C[C@H]1COc2c(N3CCN(C)CC3)c(F)cc3c(=O)c(C(=O)O)cn1c23.C[C@H]1COc2c(N3CCN(C)CC3)c(F)cc3c(=O)c(C(=O)O)cn1c23.O [LEVOFLOXACIN]
[14]
  MIC50: 1 µg/mL
  MIC90: 2 µg/mL
[2]
  MIC50: 16 µg/mL
  MIC90: 16 µg/mL
[15]
  MIC50: 1 µg/mL
  MIC90: 2 µg/mL
[3]
  MIC: 0.5 µg/mL
[16]
  MIC50: 1 µg/mL
  MIC90: 16 µg/mL
[17]
  MIC50: 1 µg/mL
  MIC90: 2 µg/mL
[18]
  MIC50: 0.5 µg/mL
  MIC90: 1 µg/mL
[4]
  MIC: 0.06 µg/mL
[19]
  MIC50: 0.5 µg/mL
  MIC90: 1 µg/mL
[20]
  MIC50: 1 µg/mL
  MIC90: 2 µg/mL
[5]
  MIC50: 0.5 µg/mL
  MIC90: 0.5 µg/mL
[6]
  MIC50: 1 µg/mL
  MIC90: 2 µg/mL
[21]
  MIC50: 1 µg/mL
  MIC90: 16 µg/mL
[7]
  MIC50: 1 µg/mL
  MIC90: 2 µg/mL
[8]
  MIC50: 1 µg/mL
  MIC90: 16 µg/mL
[22]
  MIC50: 1 µg/mL
  MIC90: 2 µg/mL
[9]
  MIC50: 0.5 µg/mL
  MIC90: 1 µg/mL
[10]
  MIC50: 0.5 µg/mL
  MIC90: 1 µg/mL
[11]
  MIC50: 0.5 µg/mL
  MIC90: 1 µg/mL
[12]
  MIC50: 0.5 µg/mL
  MIC90: 1 µg/mL
[13]
  MIC50: 1 µg/mL
  MIC90: 2 µg/mL
[23]
  MIC50: 1 µg/mL
  MIC90: 16 µg/mL
[24]
  MIC50: 1 µg/mL
  MIC90: 2 µg/mL

## CC[C@H]1OC(=O)[C@H](C)[C@@H](O[C@H]2C[C@@](C)(OC)[C@@H](O)[C@H](C)O2)[C@H](C)[C@@H](O[C@@H]2O[C@H](C)C[C@H](N(C)C)[C@H]2O)[C@](C)(O)C[C@@H](C)C(=O)[C@H](C)[C@@H](O)[C@]1(C)O [ERYTHROMYCIN]
[1]
  MIC: 2 µg/mL (≈ 2.73 µM)
[2]
  MIC50: 0.06 µg/mL (≈ 0.0818 µM)
[3]
  MIC: 2 µg/mL (≈ 2.73 µM)
[16]
  MIC50: 0.06 µg/mL (≈ 0.0818 µM)
  MIC90: 0.125 µg/mL (≈ 0.17 µM)
[17]
  MIC50: 4 µg/mL (≈ 5.45 µM)
  MIC90: 32 µg/mL (≈ 43.6 µM)
[18]
  MIC50: 16 µg/mL (≈ 21.8 µM)
  MIC90: 32 µg/mL (≈ 43.6 µM)
[4]
  MIC: 8 µg/mL (≈ 10.9 µM)
[19]
  MIC50: 16 µg/mL (≈ 21.8 µM)
  MIC90: 32 µg/mL (≈ 43.6 µM)
[20]
  MIC50: > 64 µg/mL
  MIC90: > 64 µg/mL
[5]
  MIC50: 0.06 µg/mL (≈ 0.0818 µM)
  MIC90: 0.125 µg/mL (≈ 0.17 µM)
[6]
  MIC50: 4 µg/mL (≈ 5.45 µM)
  MIC90: 32 µg/mL (≈ 43.6 µM)
[8]
  MIC50: 4 µg/mL (≈ 5.45 µM)
  MIC90: > 64 µg/mL
[9]
  MIC50: 4 µg/mL (≈ 5.45 µM)
  MIC90: > 64 µg/mL
[10]
  MIC50: 4 µg/mL (≈ 5.45 µM)
  MIC90: > 64 µg/mL
[11]
  MIC50: > 64 µg/mL
  MIC90: > 64 µg/mL
[12]
  MIC50: > 64 µg/mL
  MIC90: > 64 µg/mL
[24]
  MIC50: > 64 µg/mL
  MIC90: > 64 µg/mL

## CC1(C)S[C@@H]2[C@H](NC(=O)Cc3ccccc3)C(=O)N2[C@H]1C(=O)O [PENICILLIN G]
[1]
  MIC: 0.03 µg/mL (≈ 0.0897 µM)
[14]
  MIC50: 4 µg/mL (≈ 12 µM)
  MIC90: 16 µg/mL (≈ 47.8 µM)
[2]
  MIC50: 0.25 µg/mL (≈ 0.748 µM)
  MIC90: 4 µg/mL (≈ 12 µM)
[15]
  MIC50: 4 µg/mL (≈ 12 µM)
  MIC90: 16 µg/mL (≈ 47.8 µM)
[3]
  MIC: 0.015 µg/mL (≈ 0.0449 µM)
[16]
  MIC50: 1 µg/mL (≈ 2.99 µM)
  MIC90: 2 µg/mL (≈ 5.98 µM)
[17]
  MIC50: 0.125 µg/mL (≈ 0.374 µM)
  MIC90: 4 µg/mL (≈ 12 µM)
[18]
  MIC50: 0.015 µg/mL (≈ 0.0449 µM)
  MIC90: 0.03 µg/mL (≈ 0.0897 µM)
[4]
  MIC: 0.015 µg/mL (≈ 0.0449 µM)
[19]
  MIC50: 0.015 µg/mL (≈ 0.0449 µM)
  MIC90: 0.03 µg/mL (≈ 0.0897 µM)
[20]
  MIC50: 1 µg/mL (≈ 2.99 µM)
  MIC90: 4 µg/mL (≈ 12 µM)
[5]
  MIC50: 0.015 µg/mL (≈ 0.0449 µM)
  MIC90: 0.015 µg/mL (≈ 0.0449 µM)
[6]
  MIC50: 0.125 µg/mL (≈ 0.374 µM)
  MIC90: 4 µg/mL (≈ 12 µM)
[21]
  MIC50: 2 µg/mL (≈ 5.98 µM)
  MIC90: 4 µg/mL (≈ 12 µM)
[7]
  MIC50: 1 µg/mL (≈ 2.99 µM)
  MIC90: 4 µg/mL (≈ 12 µM)
[8]
  MIC50: 0.03 µg/mL (≈ 0.0897 µM)
  MIC90: 0.06 µg/mL (≈ 0.179 µM)
[22]
  MIC50: 4 µg/mL (≈ 12 µM)
  MIC90: 8 µg/mL (≈ 23.9 µM)
[9]
  MIC50: 0.015 µg/mL (≈ 0.0449 µM)
  MIC90: 0.015 µg/mL (≈ 0.0449 µM)
[10]
  MIC50: 0.015 µg/mL (≈ 0.0449 µM)
  MIC90: 0.015 µg/mL (≈ 0.0449 µM)
[11]
  MIC50: 0.015 µg/mL (≈ 0.0449 µM)
  MIC90: 0.015 µg/mL (≈ 0.0449 µM)
[12]
  MIC50: 0.015 µg/mL (≈ 0.0449 µM)
  MIC90: 0.015 µg/mL (≈ 0.0449 µM)
[13]
  MIC50: 1 µg/mL (≈ 2.99 µM)
  MIC90: 4 µg/mL (≈ 12 µM)
[23]
  MIC50: 2 µg/mL (≈ 5.98 µM)
  MIC90: 4 µg/mL (≈ 12 µM)
[24]
  MIC50: 0.5 µg/mL (≈ 1.5 µM)
  MIC90: 1 µg/mL (≈ 2.99 µM)
